In ChEMBL document CHEMBL1687930 (J Med Chem, 2011):
Calls of active or inactive are those of the source. The calls are words filed in the database; no cut-off is given here.

Key:
[1] = target: T1, Kinesin-like protein KIF11 (Homo sapiens, UniProt P52732); assay: Inhibition of untagged human Eg5 microtubule-stimulated ATPase activity
T1 sequence (P52732 whole entry): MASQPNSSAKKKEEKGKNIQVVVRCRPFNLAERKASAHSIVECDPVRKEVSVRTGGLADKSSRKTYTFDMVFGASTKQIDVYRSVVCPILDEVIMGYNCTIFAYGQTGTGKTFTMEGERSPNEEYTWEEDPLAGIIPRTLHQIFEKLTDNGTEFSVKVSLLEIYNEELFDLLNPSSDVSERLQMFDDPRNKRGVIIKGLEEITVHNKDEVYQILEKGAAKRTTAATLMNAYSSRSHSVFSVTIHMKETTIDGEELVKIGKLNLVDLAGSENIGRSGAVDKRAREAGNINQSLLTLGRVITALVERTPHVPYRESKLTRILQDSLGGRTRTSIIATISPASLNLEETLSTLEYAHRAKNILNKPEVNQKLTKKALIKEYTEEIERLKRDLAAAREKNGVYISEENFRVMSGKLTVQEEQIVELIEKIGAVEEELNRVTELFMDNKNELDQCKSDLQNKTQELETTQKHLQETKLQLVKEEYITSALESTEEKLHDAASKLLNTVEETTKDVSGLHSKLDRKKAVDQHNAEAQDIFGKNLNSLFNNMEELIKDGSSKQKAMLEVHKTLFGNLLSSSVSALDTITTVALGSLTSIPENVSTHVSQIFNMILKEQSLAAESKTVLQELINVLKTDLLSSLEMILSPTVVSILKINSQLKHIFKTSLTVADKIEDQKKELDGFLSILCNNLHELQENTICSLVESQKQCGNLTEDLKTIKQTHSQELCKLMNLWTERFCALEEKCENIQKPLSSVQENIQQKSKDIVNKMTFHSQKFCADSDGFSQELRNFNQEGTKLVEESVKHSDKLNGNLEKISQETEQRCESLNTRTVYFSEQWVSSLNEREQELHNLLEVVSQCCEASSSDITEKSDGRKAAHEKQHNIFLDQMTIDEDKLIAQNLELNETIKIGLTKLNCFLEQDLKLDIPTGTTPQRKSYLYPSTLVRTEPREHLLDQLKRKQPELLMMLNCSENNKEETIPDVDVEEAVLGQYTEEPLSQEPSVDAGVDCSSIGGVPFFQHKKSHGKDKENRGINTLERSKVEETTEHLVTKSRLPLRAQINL

[2] = target: T1, Kinesin-like protein KIF11; assay: Inhibition of untagged human Eg5 basal ATPase activity; details: read-out: Ki(app)
[3] = Growth inhibition of dog MDCK2-MDR1 cells overexpressing human P-glycoprotein; assay type: functional; details: Canis lupus familiaris, MDCK-II
Procedure, shortened: (§1)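 Parental lines (MDCKII, LLC-PK1) and matched Pgp-overexpressing lines (MDCKII-MDR1, about 500-fold Pgp; L-MDR1, about 25000-fold Pgp) were tested with and without the Pgp inhibitor LY335979. Each experiment was run at least in triplicate, with 8 wells per concentration. GI50 came from a nonlinear four-parameter sigmoidal concentration-response fit.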

[4] = target: T2, Kinesin-like protein KIF11 (Homo sapiens) (UniProt P52732); assay: Binding affinity to Eg5 at 2 mM by crystallography
T2 sequence (whole entry): T1 sequence (P52732 whole entry)

MDCK-II = assay: Ratio of GI50 for dog MDCK2-MDR1 cells overexpressing human P-glycoprotein to GI50 for dog MDCK2 cells; assay type: functional, Canis lupus familiaris
[5] = Growth inhibition of dog MDCK2 cells in presence of P-glycoprotein inhibitor LY335979; assay type: functional; details: Canis lupus familiaris, MDCK-II
Procedure, shortened: as §1

[6] = Growth inhibition of dog MDCK2-MDR1 cells overexpressing human P-glycoprotein in presence of P-glycoprotein inhibitor LY335979; assay type: functional; details: Canis lupus familiaris, MDCK-II
Procedure, shortened: as §1

[7] = Growth inhibition of dog MDCK2 cells; assay type: functional; details: Canis lupus familiaris, MDCK-II
Procedure, shortened: as §1

[8] = Growth inhibition of pig L-MDR1 cells overexpressing human P-glycoprotein; assay type: functional; details: Sus scrofa
Procedure, shortened: as §1

LLC-PK1 [9] = assay: Growth inhibition of pig LLC-PK1 cells; assay type: functional; details: Sus scrofa
Procedure, shortened: as §1

LLC-PK1 [10] = assay: Ratio of GI50 for pig L-MDR1 cells overexpressing human P-glycoprotein to GI50 for pig LLC-PK1 cells; assay type: functional, Sus scrofa
Procedure, shortened: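 MDR ratio is the GI50 in L-MDR1 cells (Pgp-overexpressing) divided by the GI50 in parental LLC-PK1 cells. Each GI50 came from growth inhibition run at least in triplicate, with 8 wells per concentration, fitted by a four-parameter sigmoidal model.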

[11] = Growth inhibition of pig L-MDR1 cells overexpressing human P-glycoprotein in presence of P-glycoprotein inhibitor LY335979; assay type: functional; details: Sus scrofa
Procedure, shortened: as §1

LLC-PK1 [12] = assay: Growth inhibition of pig LLC-PK1 cells in presence of P-glycoprotein inhibitor LY335979; assay type: functional; details: Sus scrofa
Procedure, shortened: as §1

[13] = target: T2, Kinesin-like protein KIF11 (Homo sapiens); assay: Inhibition of untagged human Eg5 microtubule-stimulated ATPase activity
[14] = target: T2, Kinesin-like protein KIF11 (Homo sapiens); assay: Inhibition of untagged human Eg5 basal ATPase activity

SMILES	IC50 [1] [nM]	Ki [2] [nM]	GI50 [3] [nM]	Activity [4]	RatioGI50 (MDCK-II)	GI50 [5] [nM]	GI50 [6] [nM]	GI50 [7] [nM]	GI50 [8] [nM]	GI50 (LLC-PK1 [9]) [nM]	RatioGI50 (LLC-PK1 [10])	GI50 [11] [nM]	GI50 (LLC-PK1 [12]) [nM]	inhibition [13]	inhibition [14]
N[C@@H](CSC(c1ccccc1)(c1ccccc1)c1cccs1)C(=O)O	41700	58300	–	–	–	–	–	–	–	–	–	–	–	–	–
N[C@@H](CSC(c1ccccc1)(c1ccccc1)c1ccc(Cl)cc1)C(=O)O	53.3	< 50	560	Active	2	330	270	280	6210	2110	2.9	1610	2450	–	–
CCCCc1ccc(C(SC[C@H](N)C(=O)O)(c2ccccc2)c2ccccc2)cc1	93.3	84.2	–	–	–	–	–	–	–	–	–	–	–	–	–
CSc1ccc(C(SC[C@H](N)C(=O)O)(c2ccccc2)c2ccccc2)cc1	21.8	< 50	410	–	3.7	110	210	110	11800	340	35.1	670	300	–	–
CN(C)[C@@H](CSC(c1ccccc1)(c1ccccc1)c1ccccc1)C(=O)O	–	–	–	–	–	–	–	–	–	–	–	–	–	inactive	inactive
Cc1ccc(C(SC[C@H](N)C(=O)O)(c2ccccc2)c2ccccc2)cc1	61.7	< 50	350	–	3.8	80	120	90	3830	1050	3.7	490	1180	–	–
N[C@@H](CSC(c1ccccc1)(c1ccccc1)c1ccc(-c2ccccc2)cc1)C(=O)O	1970	1350	68500	–	3	20000	24500	22700	–	77800	–	110000	75600	–	–
CC(C)c1ccc(C(SC[C@H](N)C(=O)O)(c2ccccc2)c2ccccc2)cc1	144	< 50	2750	–	3.5	840	880	780	36700	1050	34.8	1050	1510	–	–
CCCc1ccc(C(SC[C@H](N)C(=O)O)(c2ccccc2)c2ccccc2)cc1	85.9	< 50	1680	–	2.5	710	630	680	37600	1950	19.3	1760	1100	–	–
N[C@H](CSC(c1ccccc1)(c1ccccc1)c1ccccc1)C(=O)O	–	–	3150	–	–	920	780	610	36600	940	–	4460	1070	–	–
N[C@@H](CSC(c1ccccc1)(c1ccccc1)c1ccc(C2CCCCC2)cc1)C(=O)O	1580	3260	50800	–	2.1	17600	17900	24300	–	47900	–	56800	64900	–	–
N[C@@H](CSC(c1ccccc1)(c1ccccc1)c1ccc(C(F)(F)F)cc1)C(=O)O	116	< 50	670	–	2.1	330	270	320	8020	1000	8	1020	510	–	–
CCC(CC)C(SC[C@H](N)C(=O)O)(c1ccccc1)c1ccccc1	1630	302	–	–	–	–	–	–	–	–	–	–	–	–	–
CCC(C)C(SC[C@H](N)C(=O)O)(c1ccccc1)c1ccccc1 (mixture of isomers)	549	–	–	Active	–	–	–	–	–	–	–	–	–	–	–
N[C@@H](CSC(c1ccccc1)(c1ccccc1)c1ccc2ccccc2c1)C(=O)O	16.3	< 50	190	–	3.1	70	50	60	6180	160	38.6	290	180	–	–
CC(C)C(SC[C@H](N)C(=O)O)(c1ccccc1)c1ccccc1	1150	175	–	–	–	–	–	–	–	–	–	–	–	–	–
N[C@@H](CSC(c1ccccc1)(c1ccccc1)c1ccc(Br)cc1)C(=O)O	26.8	< 50	670	–	2.7	250	210	250	6780	3200	2.1	2350	2120	–	–
N[C@@H](CSC(c1ccccc1)(c1ccccc1)c1ccc(I)cc1)C(=O)O	19.3	< 50	330	–	3.4	110	180	100	9170	330	27.6	610	440	–	–
N[C@@H](CSC(c1ccccc1)(c1ccccc1)c1ccccc1)C(=O)O [S-TRITYL-L-CYSTEINE]	–	–	2300	–	–	890	580	860	33000	1060	–	3020	1110	–	–
COc1ccc(C(SC[C@H](N)C(=O)O)(c2ccccc2)c2ccccc2)cc1	–	–	540	–	–	240	80	220	6910	1660	–	1650	2050	–	–
CC[C@]1(O)C[C@H]2CN(CCc3c([nH]c4ccccc34)[C@@](C(=O)OC)(c3cc4c(cc3OC)N(C=O)[C@H]3[C@@](O)(C(=O)OC)[C@H](OC(C)=O)[C@]5(CC)C=CCN6CC[C@]43[C@@H]65)C2)C1 [VINCRISTINE]	–	–	107000	–	40.3	430	340	2650	2100	30	70	–	–	–	–
CCCCC(SC[C@H](N)C(=O)O)(c1ccccc1)c1ccccc1	319	< 50	–	–	–	–	–	–	–	–	–	–	–	–	–
CCc1ccc(C(SC[C@H](N)C(=O)O)(c2ccccc2)c2ccccc2)cc1	55.4	< 50	560	–	2.4	290	170	230	10800	340	31.8	160	300	–	–
NC(CSC(c1ccccc1)(c1ccccc1)c1ccc(C(=O)O)cc1)C(=O)O (stereo not given)	14100	2540	–	–	–	–	–	–	–	–	–	–	–	–	–
CC(C)(C)c1ccc(C(SC[C@H](N)C(=O)O)(c2ccccc2)c2ccccc2)cc1	1240	429	19500	–	6.8	2480	3010	2860	–	4280	>12.5	13500	5410	–	–
